Measurements as given in ChEMBL document CHEMBL5696442, “Discovery of type II inhibitors of TGFβ-activated kinase 1 (TAK1) and mitogen-activated protein kinase kinase kinase kinase 2 (MAP4K2)” (J Med Chem, 2015).
Activity calls are given as the source filed them. The calls are words filed in the database; no cut-off is given here.

Key:
[1] = biological target: Serine/threonine-protein kinase mTOR (Homo sapiens) (UniProt P42345); assay: Inhibition of FRAP ATP labeling site in human Huh-7 cell lysate at 1 uM by KiNativ Profiling analysis relative to control; assay type: subcellular
[2] = biological target: T1, Serine/threonine-protein kinase 3 (Homo sapiens) (UniProt Q13188); assay: Inhibition of MST2 Lys2 labeling site harbouring IHRDIKAGNILLNTEGHAK in human Huh-7 cells at 1 uM by KiNativ Profiling analysis relative to control; assay type: cell-based
T1 sequence (whole entry): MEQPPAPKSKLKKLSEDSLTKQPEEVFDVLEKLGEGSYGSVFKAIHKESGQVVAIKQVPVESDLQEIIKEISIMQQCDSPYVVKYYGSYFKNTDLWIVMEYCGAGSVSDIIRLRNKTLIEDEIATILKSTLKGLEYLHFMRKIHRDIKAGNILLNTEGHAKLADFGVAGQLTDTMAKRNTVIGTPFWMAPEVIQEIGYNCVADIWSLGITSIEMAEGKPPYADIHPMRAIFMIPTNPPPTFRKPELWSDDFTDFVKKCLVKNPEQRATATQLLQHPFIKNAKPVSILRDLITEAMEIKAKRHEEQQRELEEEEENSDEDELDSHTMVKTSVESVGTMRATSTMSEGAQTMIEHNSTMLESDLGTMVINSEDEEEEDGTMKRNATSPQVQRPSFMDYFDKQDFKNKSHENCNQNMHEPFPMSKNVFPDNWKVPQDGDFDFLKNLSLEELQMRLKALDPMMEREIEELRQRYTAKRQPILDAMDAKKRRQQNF

[3] = biological target: Serine/threonine-protein kinase 4 (Homo sapiens) (UniProt Q13043); assay: Inhibition of MST1 Lys1 labeling site harbouring ETGQIVAIKQVPVESDLQEIIK in human Huh-7 cell lysate at 1 uM by KiNativ Profiling analysis relative to control
[4] = biological target: TRAF2 and NCK-interacting protein kinase (Homo sapiens) (UniProt Q9UKE5); assay: Inhibition of ZC2/TNIK Lys1 labeling site in human Huh-7 cell lysate at 1 uM by KiNativ Profiling analysis relative to control; assay type: subcellular
[5] = biological target: Protein kinase C delta type (Homo sapiens) (UniProt Q05655); assay: Inhibition of PRKCD (unknown origin) at 1 uM by Ambit Kinomescan binding assay relative to control; values are per cent of control
[6] = biological target: Serine/threonine-protein kinase 38-like (Homo sapiens) (UniProt Q9Y2H1); assay: Inhibition of NDR2 ACT labeling site in human A-375 cells at 5 uM by KiNativ Profiling analysis relative to control; assay type: cell-based
Serine/threonine-protein kinase 38-like (Homo sapiens), sequence (Q9Y2H1 2-464 limits assumed): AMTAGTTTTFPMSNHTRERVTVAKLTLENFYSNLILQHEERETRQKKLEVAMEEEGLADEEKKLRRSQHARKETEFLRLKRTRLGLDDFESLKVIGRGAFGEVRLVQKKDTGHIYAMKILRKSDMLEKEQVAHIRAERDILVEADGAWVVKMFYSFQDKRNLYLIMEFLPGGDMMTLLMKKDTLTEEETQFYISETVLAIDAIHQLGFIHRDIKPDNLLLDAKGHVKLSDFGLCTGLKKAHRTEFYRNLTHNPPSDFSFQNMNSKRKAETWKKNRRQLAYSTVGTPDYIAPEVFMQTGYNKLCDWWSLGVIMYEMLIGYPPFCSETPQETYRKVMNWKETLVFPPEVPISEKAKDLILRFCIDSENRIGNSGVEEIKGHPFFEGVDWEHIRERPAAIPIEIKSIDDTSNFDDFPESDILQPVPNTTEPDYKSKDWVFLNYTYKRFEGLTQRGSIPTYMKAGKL

[7] = biological target: Ribosomal protein S6 kinase alpha-2 (Homo sapiens) (UniProt Q15349); assay: Inhibition of RSK3 domain1 Lys2 labeling site in human A-375 cells at 5 uM by KiNativ Profiling analysis relative to control; assay type: cell-based
Ribosomal protein S6 kinase alpha-2 (Homo sapiens), sequence (Q15349 whole entry, the tested form may be a part): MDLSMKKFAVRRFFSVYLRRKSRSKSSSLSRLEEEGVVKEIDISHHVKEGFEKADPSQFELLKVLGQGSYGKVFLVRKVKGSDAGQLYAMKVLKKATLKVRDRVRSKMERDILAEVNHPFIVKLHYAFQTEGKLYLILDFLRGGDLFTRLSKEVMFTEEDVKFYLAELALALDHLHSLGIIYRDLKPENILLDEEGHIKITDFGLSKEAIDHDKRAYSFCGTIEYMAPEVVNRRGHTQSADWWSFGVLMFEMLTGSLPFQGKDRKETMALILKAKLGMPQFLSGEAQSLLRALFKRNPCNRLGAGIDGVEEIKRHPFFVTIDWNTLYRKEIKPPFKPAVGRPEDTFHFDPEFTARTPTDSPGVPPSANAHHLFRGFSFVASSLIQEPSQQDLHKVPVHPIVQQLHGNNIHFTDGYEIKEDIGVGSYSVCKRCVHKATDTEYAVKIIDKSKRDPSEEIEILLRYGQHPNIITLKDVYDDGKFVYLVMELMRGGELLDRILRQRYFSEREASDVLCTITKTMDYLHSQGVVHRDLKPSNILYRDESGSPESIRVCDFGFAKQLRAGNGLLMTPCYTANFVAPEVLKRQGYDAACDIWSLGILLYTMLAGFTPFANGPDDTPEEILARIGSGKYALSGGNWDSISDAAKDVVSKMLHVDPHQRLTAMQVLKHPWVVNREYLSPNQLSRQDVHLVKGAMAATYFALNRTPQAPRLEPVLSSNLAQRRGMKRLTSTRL
Procedure, shortened: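 Live A375 melanoma cells treated with compound at 5 or 0.5 μM, then lysed. Lysate kinases were labeled with a lysine-reactive ATP or ADP-biotin probe. Inhibition was read as protection of labeling sites from the probe.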

[8] = biological target: Mitogen-activated protein kinase kinase kinase kinase 1 (Homo sapiens) (UniProt Q92918); assay: Inhibition of HPK1 (unknown origin) at 1 uM by Ambit Kinomescan binding assay relative to control; values are per cent of control
[9] = biological target: Serine/threonine-protein kinase 24 (Homo sapiens) (UniProt Q9Y6E0); assay: Inhibition of MST3 Lys2 labeling site harbouring IHRDIKAANVLLSEHGEVK in human A-375 cells at 5 uM by KiNativ Profiling analysis relative to control; assay type: cell-based
[10] = biological target: Non-receptor tyrosine-protein kinase TYK2 (Homo sapiens) (UniProt P29597); assay: Inhibition of TYK2 JH2 pseudokinase domain (unknown origin) at 1 uM by Ambit Kinomescan binding assay relative to control
[11] = biological target: Dual specificity tyrosine-phosphorylation-regulated kinase 1B (Homo sapiens) (UniProt Q9Y463); assay: Inhibition of DYRK1B (unknown origin) at 1 uM by Ambit Kinomescan binding assay relative to control; values are per cent of control
Dual specificity tyrosine-phosphorylation-regulated kinase 1B (Homo sapiens), sequence (Q9Y463 whole entry, looked up): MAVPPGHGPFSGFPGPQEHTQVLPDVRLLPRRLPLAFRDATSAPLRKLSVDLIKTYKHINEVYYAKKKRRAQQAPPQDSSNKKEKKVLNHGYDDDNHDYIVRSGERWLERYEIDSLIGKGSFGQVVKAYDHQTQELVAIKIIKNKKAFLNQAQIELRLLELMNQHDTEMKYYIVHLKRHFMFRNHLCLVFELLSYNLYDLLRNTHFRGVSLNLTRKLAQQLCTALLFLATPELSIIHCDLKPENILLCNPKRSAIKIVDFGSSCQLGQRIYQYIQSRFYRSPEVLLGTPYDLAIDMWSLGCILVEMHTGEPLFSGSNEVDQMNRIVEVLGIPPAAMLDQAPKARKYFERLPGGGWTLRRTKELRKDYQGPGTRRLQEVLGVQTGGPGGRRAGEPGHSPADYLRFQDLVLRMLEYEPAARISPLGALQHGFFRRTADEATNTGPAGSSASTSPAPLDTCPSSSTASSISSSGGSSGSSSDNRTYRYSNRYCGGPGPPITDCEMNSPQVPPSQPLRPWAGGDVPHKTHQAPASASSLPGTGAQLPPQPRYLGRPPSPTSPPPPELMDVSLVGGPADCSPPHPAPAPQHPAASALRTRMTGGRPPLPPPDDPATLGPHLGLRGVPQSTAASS

[12] = biological target: Serine/threonine-protein kinase VRK2 (Homo sapiens) (UniProt Q86Y07); assay: Inhibition of VRK2 Lys2 labeling site in human A-375 cells at 0.05 uM by KiNativ Profiling analysis relative to control; assay type: cell-based
Serine/threonine-protein kinase VRK2 (Homo sapiens), sequence (Q86Y07 whole entry): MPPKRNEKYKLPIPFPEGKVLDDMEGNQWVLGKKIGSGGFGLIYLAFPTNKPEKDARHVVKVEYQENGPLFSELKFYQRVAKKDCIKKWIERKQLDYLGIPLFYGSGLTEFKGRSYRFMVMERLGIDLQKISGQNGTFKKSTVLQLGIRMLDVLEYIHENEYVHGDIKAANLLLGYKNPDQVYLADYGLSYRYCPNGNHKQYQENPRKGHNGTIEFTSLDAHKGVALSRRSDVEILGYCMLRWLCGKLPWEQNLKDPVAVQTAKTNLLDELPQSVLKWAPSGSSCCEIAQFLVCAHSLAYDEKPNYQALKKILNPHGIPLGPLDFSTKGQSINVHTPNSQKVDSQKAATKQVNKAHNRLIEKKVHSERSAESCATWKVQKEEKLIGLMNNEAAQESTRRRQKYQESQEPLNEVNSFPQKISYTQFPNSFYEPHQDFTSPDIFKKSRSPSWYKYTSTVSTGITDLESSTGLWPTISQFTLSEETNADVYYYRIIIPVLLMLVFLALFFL

[13] = biological target: Serine/threonine-protein kinase RIO2 (Homo sapiens) (UniProt Q9BVS4); assay: Inhibition of RIOK2 (unknown origin) at 1 uM by Ambit Kinomescan binding assay relative to control
[14] = biological target: Serine/threonine-protein kinase 38-like (Homo sapiens) (UniProt Q9Y2H1); assay: Inhibition of NDR2 Lys1 labeling site harbouring KDTGHIYAMKILR in human A-375 cells at 0.05 uM by KiNativ Profiling analysis relative to control; assay type: cell-based
[15] = biological target: Serine/threonine-protein kinase SIK3 (Homo sapiens) (UniProt Q9Y2K2); assay: Inhibition of QSK Lys2 labeling site in human A-375 cells at 0.05 uM by KiNativ Profiling analysis relative to control; assay type: cell-based
Serine/threonine-protein kinase SIK3 (Homo sapiens), sequence (Q9Y2K2 whole entry, looked up): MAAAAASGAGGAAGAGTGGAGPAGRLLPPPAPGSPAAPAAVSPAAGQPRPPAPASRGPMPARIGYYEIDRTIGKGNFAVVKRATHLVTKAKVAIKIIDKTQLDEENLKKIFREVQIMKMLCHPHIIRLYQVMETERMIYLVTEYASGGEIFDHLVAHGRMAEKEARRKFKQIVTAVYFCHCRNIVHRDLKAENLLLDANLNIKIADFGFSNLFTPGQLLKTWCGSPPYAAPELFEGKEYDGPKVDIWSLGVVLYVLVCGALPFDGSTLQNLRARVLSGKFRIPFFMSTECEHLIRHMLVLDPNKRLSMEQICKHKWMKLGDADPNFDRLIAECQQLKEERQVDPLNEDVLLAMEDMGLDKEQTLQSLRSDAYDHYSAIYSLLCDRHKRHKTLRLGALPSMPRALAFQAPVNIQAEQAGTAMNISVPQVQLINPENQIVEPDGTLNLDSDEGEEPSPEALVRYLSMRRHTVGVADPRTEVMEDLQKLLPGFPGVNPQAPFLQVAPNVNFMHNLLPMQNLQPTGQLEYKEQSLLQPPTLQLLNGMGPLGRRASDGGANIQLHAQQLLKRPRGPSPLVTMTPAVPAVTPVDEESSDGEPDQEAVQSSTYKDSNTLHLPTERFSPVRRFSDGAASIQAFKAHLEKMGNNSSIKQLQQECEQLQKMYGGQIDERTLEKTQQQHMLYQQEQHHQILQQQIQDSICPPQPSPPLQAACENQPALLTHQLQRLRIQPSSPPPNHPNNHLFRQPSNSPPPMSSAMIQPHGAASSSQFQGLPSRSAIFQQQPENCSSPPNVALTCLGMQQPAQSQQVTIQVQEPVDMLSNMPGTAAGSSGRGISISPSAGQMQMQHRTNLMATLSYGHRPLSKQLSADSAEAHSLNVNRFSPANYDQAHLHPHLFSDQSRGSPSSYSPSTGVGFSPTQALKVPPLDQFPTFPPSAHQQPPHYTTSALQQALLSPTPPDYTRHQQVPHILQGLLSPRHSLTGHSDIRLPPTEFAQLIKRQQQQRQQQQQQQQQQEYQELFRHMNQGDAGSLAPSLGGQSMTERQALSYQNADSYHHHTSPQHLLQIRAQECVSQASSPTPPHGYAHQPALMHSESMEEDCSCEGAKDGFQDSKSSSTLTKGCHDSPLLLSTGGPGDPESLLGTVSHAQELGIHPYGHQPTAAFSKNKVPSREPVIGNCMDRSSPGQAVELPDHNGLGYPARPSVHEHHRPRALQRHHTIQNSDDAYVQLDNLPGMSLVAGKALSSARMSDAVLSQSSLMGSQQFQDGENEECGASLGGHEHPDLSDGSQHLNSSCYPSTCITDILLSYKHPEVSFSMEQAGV

[16] = biological target: Membrane-associated tyrosine- and threonine-specific cdc2-inhibitory kinase (Homo sapiens) (UniProt Q99640); assay: Inhibition of PKMYT1 (unknown origin) at 10 uM by Ambit Kinomescan binding assay
[17] = biological target: Tyrosine-protein kinase JAK1 (Homo sapiens) (UniProt P23458); assay: Inhibition of JAK1 JH1 catalytic domain (unknown origin) at 10 uM by Ambit Kinomescan binding assay relative to control
[18] = biological target: Macrophage-stimulating protein receptor (Homo sapiens) (UniProt Q04912); assay: Inhibition of MST1R (unknown origin) at 10 uM by Ambit Kinomescan binding assay
Macrophage-stimulating protein receptor (Homo sapiens), sequence (Q04912 25-304 limits assumed): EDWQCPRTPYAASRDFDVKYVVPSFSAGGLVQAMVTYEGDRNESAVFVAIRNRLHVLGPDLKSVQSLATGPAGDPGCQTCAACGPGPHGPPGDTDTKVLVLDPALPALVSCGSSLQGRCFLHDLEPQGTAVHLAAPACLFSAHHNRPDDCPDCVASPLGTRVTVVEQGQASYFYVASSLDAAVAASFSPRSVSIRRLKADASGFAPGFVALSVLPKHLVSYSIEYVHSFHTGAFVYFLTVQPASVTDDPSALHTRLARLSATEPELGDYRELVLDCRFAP
Macrophage-stimulating protein receptor (Homo sapiens), sequence (Q04912 310-1400 limits assumed): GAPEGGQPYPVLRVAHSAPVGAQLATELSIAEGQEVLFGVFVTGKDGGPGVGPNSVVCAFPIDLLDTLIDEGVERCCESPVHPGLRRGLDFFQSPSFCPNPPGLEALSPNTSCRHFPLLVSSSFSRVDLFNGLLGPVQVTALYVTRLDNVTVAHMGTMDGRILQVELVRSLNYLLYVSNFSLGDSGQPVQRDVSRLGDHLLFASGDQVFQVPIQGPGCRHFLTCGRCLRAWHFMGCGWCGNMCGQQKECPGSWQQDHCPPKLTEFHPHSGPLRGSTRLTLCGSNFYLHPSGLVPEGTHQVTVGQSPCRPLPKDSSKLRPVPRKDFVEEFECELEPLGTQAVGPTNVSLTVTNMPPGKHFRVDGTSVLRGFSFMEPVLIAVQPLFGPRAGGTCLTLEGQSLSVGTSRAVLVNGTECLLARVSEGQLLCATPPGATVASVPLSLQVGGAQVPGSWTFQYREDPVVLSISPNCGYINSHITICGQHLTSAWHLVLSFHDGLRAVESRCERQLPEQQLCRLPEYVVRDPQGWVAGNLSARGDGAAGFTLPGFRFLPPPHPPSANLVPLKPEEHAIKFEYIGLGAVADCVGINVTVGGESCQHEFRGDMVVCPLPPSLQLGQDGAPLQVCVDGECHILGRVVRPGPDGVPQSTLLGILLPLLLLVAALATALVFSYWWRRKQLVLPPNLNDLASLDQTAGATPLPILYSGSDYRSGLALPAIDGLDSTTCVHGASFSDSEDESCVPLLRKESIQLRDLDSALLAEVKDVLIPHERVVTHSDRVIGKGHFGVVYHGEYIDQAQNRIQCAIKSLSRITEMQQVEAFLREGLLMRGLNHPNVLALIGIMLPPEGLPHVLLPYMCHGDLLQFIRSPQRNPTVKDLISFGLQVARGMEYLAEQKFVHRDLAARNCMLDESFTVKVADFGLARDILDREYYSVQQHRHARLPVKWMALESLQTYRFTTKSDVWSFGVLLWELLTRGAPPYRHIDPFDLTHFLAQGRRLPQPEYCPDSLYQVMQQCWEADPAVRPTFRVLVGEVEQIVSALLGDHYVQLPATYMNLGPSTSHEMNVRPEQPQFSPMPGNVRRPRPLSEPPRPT

[19] = biological target: Cyclin-dependent kinase 14 (Homo sapiens) (UniProt O94921); assay: Inhibition of PFTK1 (unknown origin) at 10 uM by Ambit Kinomescan binding assay relative to control
[20] = biological target: Focal adhesion kinase 1 (Homo sapiens) (UniProt Q05397); assay: Inhibition of FAK (unknown origin) at 10 uM by Ambit Kinomescan binding assay relative to control
[21] = tested on: Tyrosine-protein kinase ABL1 (Homo sapiens), P00519 [Y253F]; assay: Inhibition of ABL1 Y253F mutant (unknown origin) at 10 uM by Ambit Kinomescan binding assay relative to control
[22] = biological target: MAST1/MAST2 (Homo sapiens) (UniProt Q9Y2H9+Q6P0Q8); assay: Inhibition of MAST1/2 K2 labeling site in human Huh-7 cells at 10 uM by KiNativ Profiling analysis relative to control; assay type: cell-based
[23] = biological target: Serine/threonine-protein kinase/endoribonuclease IRE1 (Homo sapiens) (UniProt O75460); assay: Inhibition of IRE1 Lys2 labeling site in human A-375 cells at 5 uM by KiNativ Profiling analysis relative to control; assay type: cell-based
[24] = tested on: Proto-oncogene tyrosine-protein kinase receptor Ret (Homo sapiens), P07949 [V804M]; assay: Inhibition of RET V804M mutant (unknown origin) at 10 uM by Ambit Kinomescan binding assay relative to control; values are per cent of control

`CNc1cc(Oc2cc(C(=O)Nc3cc(N4CCN(C)CC4)cc(C(F)(F)F)c3)ccc2C)ncn1` was tested, and the inhibition [1] was -1.8%, the inhibition [2] was -0.8% and the inhibition [3] was -1.3%. For the same molecule, the inhibition [4] was 11.9%.

`CCN1CCN(Cc2ccc(NC(=O)c3ccc(C)c(/C=C/c4cnc5[nH]ccc5c4OC)c3)cc2C(F)(F)F)CC1` showed a residual activity [5] of 60%, an inhibition [6] of -2.6% and an inhibition [7] of 16.5%. The residual activity [8] was 0.55%, the inhibition [9] was -0.1% and the inhibition [10] was 47%. The residual activity [11] was 73%, the inhibition [12] was 28.7% and the inhibition [13] was 61%. It also gave an inhibition [14] of 6% and an inhibition [15] of 29.6%.

For `CCN1CCN(Cc2ccc(NC(=O)c3ccc(C)c(Oc4ccnc5[nH]ccc45)c3)cc2C(F)(F)F)CC1`, the inhibition [16] was “inactive”, the inhibition [17] was 11% and the inhibition [18] was “inactive”. The inhibition [19] was 0.4%, the inhibition [20] was 23% and the inhibition [21] was 1.1%. The inhibition [22] was 17.6%, the inhibition [23] was -5.7% and the residual activity [24] was 1%.
